Three compounds from ChEMBL document CHEMBL1154040, “Synthesis and evaluation of novel F-18 labeled fluoroarylvaline derivatives: potential PET imaging agents for tumor detection” (Bioorg Med Chem Lett, 2009) can be followed below.

Each structure is given as a SMILES string.

For data set [1], the system named is Brain. As to the kind of experiment: Biodistribution in S180 tumor-bearing KM mouse brain assessed per gram of tissue at 240 to 370 kBq, iv after 60 mins. In kind it is ADME, organism-based. The following applies: in vivo, 1 h.
In data set [2] the test system is Femur. Description: Biodistribution in S180 tumor-bearing KM mouse femur assessed per gram of tissue at 240 to 370 kBq, iv after 120 mins. The format is ADME, organism-based. The conditions noted are these: in vivo, 2 h. The method, boiled down:
(§1)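 Female KM mice (20 ± 2 g) were used 14–18 days after inoculation of 5 × 10^6 S 180 tumor cells. The ¹⁸F tracer in saline was injected into the tail vein of awake mice. Mice were killed at 5, 15, 30, 60 or 120 min, and the femur was removed, weighed and gamma-counted. Results are background-corrected %ID/g, mean ± SD, n = 4.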

The test system of another data set is Lung. Description: Biodistribution in S180 tumor-bearing KM mouse lung assessed per gram of tissue at 240 to 370 kBq, iv after 15 mins. The format is ADME, organism-based. The conditions noted are these: in vivo, 0.25 h.
The test system of data set [3] is Blood. Description: Biodistribution in S180 tumor-bearing KM mouse blood assessed per gram of tissue weight at 240 to 370 kBq, iv after 5 mins. In kind it is ADME, organism-based. The following applies: in vivo.
For data set [4], the system named is Femur. Description: Biodistribution in S180 tumor-bearing KM mouse femur assessed per gram of tissue at 240 to 370 kBq, iv after 5 mins. The format is ADME, organism-based. The following applies: in vivo. The method, boiled down:
as §1

The test system of data set [5] is Blood. Description: Stability in tumor bearing KM mouse blood after 30 mins at 4 MBq, iv. The format is ADME, tissue-based. The conditions noted are these: 0.5 h. The method, boiled down:
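Blood from tumor-bearing mice was collected after tracer injection and centrifuged at once for 5 min at 13,200 rpm. Supernatants from both centrifugation steps were combined, loaded onto a C18 Sep-Pak cartridge, washed with 2 ml water, then eluted.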

Data set [6] can be described thus: Biodistribution in S180 tumor present in KM mouse assessed per gram of tissue at 240 to 370 kBq, iv after 60 mins. The format is ADME, organism-based, Neoplasm. The conditions noted are these: in vivo, 1 h.
For data set [7], the system named is Kidney. As to the kind of experiment: Biodistribution in S180 tumor-bearing KM mouse kidney assessed per gram of tissue at 240 to 370 kBq, iv after 120 mins. The format is ADME, organism-based. The conditions noted are these: in vivo, 2 h.
A short description of data set [8]: Ratio of drug level in S180 tumor to brain KM mouse at 240 to 370 kBq, iv after 120 mins. The conditions noted are these: in vivo, 2 h. In kind it is ADME, organism-based.
Data set [9] is described as follows: Biodistribution in S180 tumor present in KM mouse assessed per gram of tissue at 240 to 370 kBq, iv after 30 mins. The format is ADME, organism-based, Neoplasm. The following applies: in vivo, 0.5 h.
Data set [10] concerns Brain. As to the kind of experiment: Biodistribution in S180 tumor-bearing KM mouse brain assessed per gram of tissue at 240 to 370 kBq, iv after 15 mins. The conditions noted are these: in vivo, 0.25 h. In kind it is ADME, organism-based.
Data set [11] deals with Femur. As to the kind of experiment: Biodistribution in S180 tumor-bearing KM mouse femur assessed per gram of tissue at 240 to 370 kBq, iv after 30 mins. The format is ADME, organism-based. The following applies: in vivo, 0.5 h. The method, boiled down:
as §1

Data set [12] deals with Blood. Description: Biodistribution in S180 tumor-bearing KM mouse blood assessed per gram of tissue weight at 240 to 370 kBq, iv after 15 mins. The format is ADME, organism-based. The conditions noted are these: in vivo, 0.25 h.
The test system of data set [13] is Femur. Description: Biodistribution in S180 tumor-bearing KM mouse femur assessed per gram of tissue at 240 to 370 kBq, iv after 60 mins. The format is ADME, organism-based. The conditions noted are these: in vivo, 1 h. The method, boiled down: as §1
Data set [14] is described as follows: Ratio of drug level in S180 tumor to muscleKM mouse at 240 to 370 kBq, iv after 60 mins. In kind it is ADME, organism-based, KM. The conditions noted are these: in vivo, 1 h.
Data set [15] relates to Brain. Description: Biodistribution in S180 tumor-bearing KM mouse brain assessed per gram of tissue at 240 to 370 kBq, iv after 30 mins. The format is ADME, organism-based. The conditions noted are these: in vivo, 0.5 h.
For a further data set, the system named is Spleen. Description: Biodistribution in S180 tumor-bearing KM mouse spleen assessed per gram of tissue at 240 to 370 kBq, iv after 30 mins. In kind it is ADME, organism-based. The following applies: in vivo, 0.5 h.
A short description of data set [16]: Ratio of drug level in S180 tumor to blood in KM mouse at 240 to 370 kBq, iv after 30mins. The conditions noted are these: tumour, 0.5 h. In kind it is ADME, organism-based.
The subject of data set [17] is Heart. As to the kind of experiment: Biodistribution in S180 tumor-bearing KM mouse heart assessed per gram of tissue weight at 240 to 370 kBq, iv after 5 mins. The format is ADME, organism-based. The conditions noted are these: in vivo.
The test system of data set [18] is Femur. As to the kind of experiment: Biodistribution in S180 tumor-bearing KM mouse femur assessed per gram of tissue at 240 to 370 kBq, iv after 15 mins. In kind it is ADME, organism-based. The conditions noted are these: in vivo, 0.25 h. The essentials:
as §1

A further data set concerns Muscle tissue. As to the kind of experiment: Biodistribution in S180 tumor-bearing KM mouse muscle assessed per gram of tissue at 240 to 370 kBq, iv after 60 mins. The format is ADME, organism-based. The conditions noted are these: in vivo, 1 h.
For data set [19], the system named is Kidney. Description: Biodistribution in S180 tumor-bearing KM mouse kidney assessed per gram of tissue at 240 to 370 kBq, iv after 5 mins. In kind it is ADME, organism-based. The conditions noted are these: in vivo.
In data set [20] the test system is Heart. As to the kind of experiment: Biodistribution in S180 tumor-bearing KM mouse heart assessed per gram of tissue weight at 240 to 370 kBq, iv after 120 mins. The format is ADME, organism-based. The following applies: in vivo, 2 h.

With `CC(C)[C@H](NC(=O)c1ccc([N+](=O)[O-])cc1[18F])C(=O)O`, the Drug uptake in the data set with Brain [1] is 0.03 %ID; in the data set on Femur [2] it was 2.15 %ID; with Lung, 2.01 %ID; with Blood [3], 2.43 %ID; with Femur [4], 3.61 %ID; in data set [6], 0.27 %ID. Besides, the Drug uptake in the data set on Kidney [7] worked out at 0.3 %ID; in [9] it was 0.56 %ID; with Brain [10] it was 0.09 %ID; with Femur [11] it was 3.38 %ID; in the data set on Blood [12] it was 1.27 %ID; in the data set on Femur [13], 2.47 %ID. The Drug uptake in the data set on Brain [15] amounted to 0.04 %ID; in the data set on Spleen it was 0.31 %ID; with Heart [17] it was 1.07 %ID; with Femur [18], 4.02 %ID; in the data set with Muscle tissue it was 0.15 %ID; in the data set with Kidney [19], 11.9 %ID. This compound also registered a Drug uptake in the data set with Heart [20] of 0.05 %ID. In addition, the Stability result in the data set with Blood [5] is recorded as “Stable”. Also, in data set [8], the tumor/brain ratio turned out to be 6.9. Besides, the tumor/muscle ratio in [14] was found to be 1.74. For the same compound, the tumor/blood ratio in [16] stood at 2.32.

`COC(=O)[C@@H](NC(=O)c1ccc([N+](=O)[O-])cc1[18F])C(C)C`: the Drug uptake with Brain [1] is listed as 0.17 %ID; with Femur [2], 2.01 %ID; in the data set with Lung, 2.57 %ID; in the data set on Blood [3], 3.09 %ID; in the data set with Femur [4] it was 1.6 %ID; in [6], 0.95 %ID. The Drug uptake in the data set on Kidney [7] turned out to be 0.29 %ID; in data set [9], 1.97 %ID; in the data set on Brain [10], 0.6 %ID; in the data set with Femur [11], 2.11 %ID; with Blood [12] it was 2.18 %ID; with Femur [13], 2.09 %ID. Besides, the Drug uptake in the data set with Brain [15] came to 0.28 %ID; with Spleen, 0.51 %ID; in the data set with Heart [17] it was 1.35 %ID; in the data set on Femur [18], 2.23 %ID; with Muscle tissue, 0.69 %ID; in the data set on Kidney [19], 17.9 %ID. Also, the Drug uptake in the data set on Heart [20] is 0.08 %ID. The Stability entry in the data set with Blood [5] was “Stable”. Also, the tumor/brain ratio in data set [8] was 2.61. In addition, the tumor/muscle ratio in [14] worked out at 1.39. The tumor/blood ratio in data set [16] was determined as 2.91.

As to `OC[C@H]1O[C@@H](O)[C@H]([18F])[C@@H](O)[C@@H]1O` [FLUDEOXYGLUCOSE-F18], the Drug uptake came out at 2.11 %ID with Brain [1]; 0.77 %ID in the data set on Lung; 1.09 %ID in the data set with Blood [3]; 2.16 %ID in [6]; 0.25 %ID with Kidney [7]; 1.86 %ID in data set [9]. In addition, the Drug uptake turned out to be 2.63 %ID with Brain [10]; 0.46 %ID in the data set with Blood [12]; 3.07 %ID with Brain [15]; 0.9 %ID with Spleen; 2.6 %ID in the data set with Heart [17]; 0.97 %ID with Muscle tissue. The Drug uptake in the data set on Kidney [19] is listed as 2.16 %ID; in the data set on Heart [20] it was 6.27 %ID. Further, the tumor/brain ratio in data set [8] stood at 1.33. In [14], the tumor/muscle ratio was 2.23.
